Results taken from ChEMBL document CHEMBL1151761, “Radiohalogenated prostate-specific membrane antigen (PSMA)-based ureas as imaging agents for prostate cancer” (J Med Chem, 2008).

How the values were obtained:
Type in all cases: ADME, organism-based
Urinary bladder = assay: Biodistribution in bladder of PSMA expressing human PC3 PIP and PSMA deficient human PC3 flu cells xenografted SCID mouse at 2 uCi, iv after 2 hrs; conditions: in vivo
Stomach [1] = assay: Biodistribution in stomach of PSMA expressing human PC3 PIP and PSMA deficient human PC3 flu cells xenografted SCID mouse at 2 uCi, iv after 30 mins; conditions: in vivo, 0.5 h
Stomach [2] = assay: Biodistribution in stomach of PSMA expressing human PC3 PIP and PSMA deficient human PC3 flu cells xenografted SCID mouse at 2 uCi, iv after 2 hrs; conditions: in vivo
Lung [3] = assay: Biodistribution in lung of PSMA expressing human PC3 PIP and PSMA deficient human PC3 flu cells xenografted SCID mouse at 2 uCi, iv after 2 hrs; conditions: in vivo
[4] = Biodistribution in PC3 flu tumor of PSMA expressing human PC3 PIP and PSMA deficient human PC3 flu cells xenografted SCID mouse at 2 uCi, iv after 5 hrs; conditions: in vivo
Method in brief: (§1)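 Male SCID mice carried subcutaneous PSMA+ PC-3 PIP (left shoulder) and PC-3 flu (right shoulder) xenografts, 1-5 × 10^6 cells in HBSS, and were used at 3-5 mm tumor diameter. Tail-vein injection of 2 µCi radioligand; four mice per time point, killed by cervical dislocation. %ID/g from a standard dilution of the dose, decay-corrected, mean ± SD; PIP tumor:organ ratios.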

[5] = Ratio of drug level in tumor to muscle of human PSMA expressing PC3 PIP and PSMA deficient human PC3 flu cells xenografted SCID mouse at 2 uCi, iv after 60 mins; conditions: in vivo, 1 h; method in brief: as §1
Blood [6] = assay: Biodistribution in blood of PSMA expressing human PC3 PIP and PSMA deficient human PC3 flu cells xenografted SCID mouse at 2 uCi, iv after 60 mins; conditions: in vivo, 1 h
[7] = Ratio of drug level in tumor to bladder of human PSMA expressing PC3 PIP and PSMA deficient human PC3 flu cells xenografted SCID mouse at 2 uCi, iv after 60 mins; conditions: in vivo, 1 h; method in brief: as §1
[8] = Biodistribution in large intestine of PSMA expressing human PC3 PIP and PSMA deficient human PC3 flu cells xenografted SCID mouse at 2 uCi, iv after 60 mins; conditions: in vivo, 1 h; method in brief: as §1
[9] = Ratio of drug level in tumor to muscle of human PSMA expressing PC3 PIP and PSMA deficient human PC3 flu cells xenografted SCID mouse at 2 uCi, iv after 2 hrs; conditions: in vivo; method in brief: as §1
[10] = Ratio of drug level in tumor to spleen of human PSMA expressing PC3 PIP and PSMA deficient human PC3 flu cells xenografted SCID mouse at 2 uCi, iv after 30 mins; conditions: in vivo, 0.5 h
Method in brief: (§2)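 Male SCID mice carried subcutaneous xenografts: PSMA+ PC-3 PIP behind the left shoulder and PSMA− PC-3 flu behind the right, 1–5 × 10^6 cells in HBSS. Mice were used at 3–5 mm tumor diameter. 2 μCi was given by tail vein, and 4 mice per time point were killed by cervical dislocation. %ID/g came from a standard dilution of the dose, decay-corrected. Ratio is PIP tumor %ID/g to organ %ID/g.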

Kidney [11] = assay: Biodistribution in kidney of PSMA expressing human PC3 PIP and PSMA deficient human PC3 flu cells xenografted SCID mouse at 2 uCi, iv after 5 hrs; conditions: in vivo
[12] = Ratio of drug level in tumor to stomach of human PSMA expressing PC3 PIP and PSMA deficient human PC3 flu cells xenografted SCID mouse at 2 uCi, iv after 2 hrs; conditions: in vivo; method in brief: as §2
Lung [13] = assay: Biodistribution in lung of PSMA expressing human PC3 PIP and PSMA deficient human PC3 flu cells xenografted SCID mouse at 2 uCi, iv after 30 mins; conditions: in vivo, 0.5 h
[14] = Ratio of drug level in tumor to large intestine of human PSMA expressing PC3 PIP and PSMA deficient human PC3 flu cells xenografted SCID mouse at 2 uCi, iv after 5 hrs; conditions: in vivo; method in brief: as §1
Kidney [15] = assay: Biodistribution in kidney of PSMA expressing human PC3 PIP and PSMA deficient human PC3 flu cells xenografted SCID mouse at 2 uCi, iv after 60 mins; conditions: in vivo, 1 h
[16] = Ratio of drug level in tumor to kidney of human PSMA expressing PC3 PIP and PSMA deficient human PC3 flu cells xenografted SCID mouse at 2 uCi, iv after 60 mins; conditions: in vivo, 1 h; method in brief: as §1
Blood [17] = assay: Biodistribution in blood of PSMA expressing human PC3 PIP and PSMA deficient human PC3 flu cells xenografted SCID mouse at 2 uCi, iv after 5 hrs; conditions: in vivo
[18] = Ratio of drug level in tumor to small intestine of human PSMA expressing PC3 PIP and PSMA deficient human PC3 flu cells xenografted SCID mouse at 2 uCi, iv after 2 hrs; conditions: in vivo; method in brief: as §2
[19] = Biodistribution in PC3 flu tumor of PSMA expressing human PC3 PIP and PSMA deficient human PC3 flu cells xenografted SCID mouse at 2 uCi, iv after 2 hrs; conditions: in vivo; method in brief: as §1
[20] = Biodistribution in small intestine of PSMA expressing human PC3 PIP and PSMA deficient human PC3 flu cells xenografted SCID mouse at 2 uCi, iv after 30 mins; conditions: in vivo, 0.5 h; method in brief: as §1
[21] = Ratio of drug level in tumor to blood of human PSMA expressing PC3 PIP and PSMA deficient human PC3 flu cells xenografted SCID mouse at 2 uCi, iv after 60 mins
Method in brief: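 Male SCID mice carried subcutaneous xenografts of PSMA+ PC-3 PIP cells behind the left shoulder and PSMA− PC-3 flu cells behind the right (1–5 × 10^6 cells in HBSS), used at a tumour diameter of 3–5 mm. Each mouse received 2 μCi of radioiodinated tracer via the tail vein. Tissues were harvested at each time point for %ID/g against a standard dilution of the dose, decay-corrected. Ratios are PIP tumour:organ.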

[22] = Ratio of drug level in tumor to pancreas of human PSMA expressing PC3 PIP and PSMA deficient human PC3 flu cells xenografted SCID mouse at 2 uCi, iv after 2 hrs; conditions: in vivo; method in brief: as §1
Spleen = assay: Biodistribution in spleen of PSMA expressing human PC3 PIP and PSMA deficient human PC3 flu cells xenografted SCID mouse at 2 uCi, iv after 60 mins; conditions: in vivo, 1 h
[23] = Ratio of drug level in tumor to spleen of human PSMA expressing PC3 PIP and PSMA deficient human PC3 flu cells xenografted SCID mouse at 2 uCi, iv after 2 hrs; conditions: in vivo; method in brief: as §2
Blood [24] = assay: Biodistribution in blood of PSMA expressing human PC3 PIP and PSMA deficient human PC3 flu cells xenografted SCID mouse at 2 uCi, iv after 2 hrs; conditions: in vivo
[25] = Ratio of drug level in PC3 PIP tumor to PC3 flu tumor of human PSMA expressing PC3 PIP and PSMA deficient human PC3 flu cells xenografted SCID mouse at 2 uCi, iv after 2 hrs; conditions: in vivo; method in brief: as §1
Blood [26] = assay: Biodistribution in blood of PSMA expressing human PC3 PIP and PSMA deficient human PC3 flu cells xenografted SCID mouse at 2 uCi, iv after 30 mins; conditions: in vivo, 0.5 h
[27] = Ratio of drug level in tumor to heart of human PSMA expressing PC3 PIP and PSMA deficient human PC3 flu cells xenografted SCID mouse at 2 uCi, iv after 5 hrs; conditions: in vivo; method in brief: as §1

O=C(O)CC[C@H](NC(=O)N[C@@H](CCCCNC(=O)c1ccc([18F])cc1)C(=O)O)C(=O)O
Drug uptake (Urinary bladder): 11 % ID/g
Drug uptake (Stomach [1]): 0.8 % ID/g
Drug uptake (Stomach [2]): 0.3 % ID/g
Drug uptake (Lung [3]): 1 % ID/g
Drug uptake [4]: 0.1 % ID/g
Ratio [5]: 13
Drug uptake (Blood [6]): 0.7 % ID/g
Ratio [7]: 0.4
Drug uptake [8]: 0.5 % ID/g
Ratio [9]: 19
Ratio [10]: 0.7
Drug uptake (Kidney [11]): 14 % ID/g
Ratio [12]: 13
Drug uptake (Lung [13]): 1.7 % ID/g
Ratio [14]: 6
Drug uptake (Kidney [15]): 48 % ID/g
Ratio [16]: 0.1
Drug uptake (Blood [17]): 0.03 % ID/g
Ratio [18]: 12
Drug uptake [19]: 0.25 % ID/g
Drug uptake [20]: 1.7 % ID/g
Kp at 1 h [21]: 9
Ratio [22]: 25
Drug uptake (Spleen): 7.2 % ID/g
Ratio [23]: 1
Drug uptake (Blood [24]): 0.4 % ID/g
Ratio [25]: 15
Drug uptake (Blood [26]): 2.5 % ID/g
Ratio [27]: 117
